Experimental data from ChEMBL document CHEMBL1138430, “Novel tetrahydroisoquinolines are histamine H3 antagonists and serotonin reuptake inhibitors” (Bioorg Med Chem Lett, 2007).

Key:
Histamine H3 receptor [1] = target: T1, Histamine H3 receptor (Homo sapiens, UniProt Q9Y5N1); assay: Antagonist activity at human histamine H3 receptor; format: functional; conditions: read-out: pA2 (converted)
[2] = (§1) Volume of distribution at steady state in po and iv dosed rat; format: ADME, organism-based; conditions: in vivo, read-out: Vdss
[3] = Plasma clearance in po and iv dosed rat; format: ADME, organism-based
[4] = target: Sodium-dependent serotonin transporter (Rattus norvegicus, UniProt P31652); assay: Binding affinity at rat SERT
Sequence of Sodium-dependent serotonin transporter (Rattus norvegicus, UniProt P31652) (P31652 whole entry): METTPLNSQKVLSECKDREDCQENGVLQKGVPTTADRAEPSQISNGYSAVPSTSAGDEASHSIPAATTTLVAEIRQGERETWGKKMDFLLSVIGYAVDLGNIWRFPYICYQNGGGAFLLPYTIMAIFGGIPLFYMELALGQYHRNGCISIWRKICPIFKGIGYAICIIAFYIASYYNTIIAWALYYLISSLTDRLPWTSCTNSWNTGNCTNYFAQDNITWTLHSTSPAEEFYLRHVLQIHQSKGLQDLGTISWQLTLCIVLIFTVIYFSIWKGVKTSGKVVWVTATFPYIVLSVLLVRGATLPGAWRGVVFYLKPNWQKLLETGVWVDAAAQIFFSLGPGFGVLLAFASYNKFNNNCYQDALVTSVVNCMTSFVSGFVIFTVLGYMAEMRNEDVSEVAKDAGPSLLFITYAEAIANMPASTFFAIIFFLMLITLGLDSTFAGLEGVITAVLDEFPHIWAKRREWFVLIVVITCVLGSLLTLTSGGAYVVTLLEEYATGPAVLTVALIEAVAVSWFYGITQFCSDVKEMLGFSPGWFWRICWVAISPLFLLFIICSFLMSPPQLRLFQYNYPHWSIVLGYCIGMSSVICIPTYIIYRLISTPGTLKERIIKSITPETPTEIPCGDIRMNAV

[5] = target: Sodium-dependent serotonin transporter (Homo sapiens, UniProt P31645); assay: Binding affinity at human SERT
Sequence of Sodium-dependent serotonin transporter (Homo sapiens, UniProt P31645) (P31645 whole entry): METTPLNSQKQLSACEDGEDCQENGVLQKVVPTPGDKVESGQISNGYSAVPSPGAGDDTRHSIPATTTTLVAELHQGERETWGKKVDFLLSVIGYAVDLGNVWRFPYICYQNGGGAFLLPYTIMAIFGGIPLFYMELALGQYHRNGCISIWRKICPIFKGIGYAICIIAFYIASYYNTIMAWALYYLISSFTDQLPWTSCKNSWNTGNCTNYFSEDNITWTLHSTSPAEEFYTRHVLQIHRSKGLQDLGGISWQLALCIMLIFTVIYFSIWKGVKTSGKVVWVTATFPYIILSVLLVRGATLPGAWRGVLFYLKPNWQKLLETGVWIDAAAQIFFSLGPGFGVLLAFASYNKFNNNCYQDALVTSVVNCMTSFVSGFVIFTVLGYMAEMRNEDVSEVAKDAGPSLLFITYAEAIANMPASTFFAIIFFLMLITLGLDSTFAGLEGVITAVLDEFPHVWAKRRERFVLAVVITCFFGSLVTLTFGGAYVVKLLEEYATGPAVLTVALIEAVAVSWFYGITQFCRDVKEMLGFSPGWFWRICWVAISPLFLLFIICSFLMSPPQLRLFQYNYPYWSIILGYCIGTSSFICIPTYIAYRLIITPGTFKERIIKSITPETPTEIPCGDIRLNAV

[6] = (§2) Half life in po and iv dosed rat; format: ADME, organism-based; conditions: in vivo
[7] = (§3) Bioavailability in po dosed rat; format: ADME, organism-based; conditions: in vivo
Histamine H3 receptor [8] = target: T1, Histamine H3 receptor; assay: Binding affinity at human histamine H3 receptor
Rattus norvegicus [9] = assay: as §1; format: ADME, organism-based; conditions: in vivo
[10] = Cmax in rat brain at 10 mg/kg, po; format: ADME, organism-based; set-up: dose 10 mg/kg, route oral
Rattus norvegicus [11] = assay: as §2; format: ADME, organism-based; conditions: in vivo
Rattus norvegicus [12] = assay: as §3; format: ADME, organism-based; conditions: in vivo
Brain = assay: Drug level in rat brain at 0.1 mg/kg; format: ADME, organism-based; set-up: dose 0.1 mg/kg; conditions: in vivo, read-out: Drug uptake
Rattus norvegicus [13] = species on record: Rattus norvegicus; assay: Ex vivo receptor occupancy at histamine H3 receptor in rat; format: functional
Rattus norvegicus [14] = species on record: Rattus norvegicus; assay: Ex vivo receptor occupancy at SERT in rat; format: functional
[15] = system: Voltage-gated potassium channel; assay: Binding affinity for potassium channel at 1 uM; format: protein assay; conditions: human
[16] = target: Sodium-dependent dopamine transporter (Homo sapiens, UniProt Q01959); assay: Inhibition of [3H]WIN-uptake in human DAT expressed in CHO cells; format: cell-based
Sequence of Sodium-dependent dopamine transporter (Q01959 whole entry): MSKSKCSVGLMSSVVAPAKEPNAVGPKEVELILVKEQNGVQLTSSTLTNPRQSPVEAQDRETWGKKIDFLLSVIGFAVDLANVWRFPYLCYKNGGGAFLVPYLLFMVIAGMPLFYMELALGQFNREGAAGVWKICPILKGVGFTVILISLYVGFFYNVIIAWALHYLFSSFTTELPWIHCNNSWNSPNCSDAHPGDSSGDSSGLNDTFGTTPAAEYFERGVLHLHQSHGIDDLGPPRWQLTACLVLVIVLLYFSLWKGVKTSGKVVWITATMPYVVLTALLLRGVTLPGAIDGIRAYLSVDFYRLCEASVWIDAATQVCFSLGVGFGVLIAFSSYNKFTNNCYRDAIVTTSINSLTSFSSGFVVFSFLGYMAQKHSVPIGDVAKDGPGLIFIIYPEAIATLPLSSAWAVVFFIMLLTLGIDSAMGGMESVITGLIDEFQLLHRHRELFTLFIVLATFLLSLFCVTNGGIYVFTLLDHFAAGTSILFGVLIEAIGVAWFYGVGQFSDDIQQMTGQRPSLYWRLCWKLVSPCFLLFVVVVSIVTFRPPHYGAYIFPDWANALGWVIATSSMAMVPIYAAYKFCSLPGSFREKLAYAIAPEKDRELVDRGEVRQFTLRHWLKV
Procedure, shortened: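 Human DAT expressed in CHO cells; membranes were incubated on ice for 2 h with 10.9 nM [3H]-WIN 35,428, then harvested by rapid filtration. Nonspecific binding was defined with GBR-12909. Ki values are means of at least three experiments run in triplicate, with SEM.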

[17] = system: Voltage-gated calcium channel; assay: Binding affinity for calcium channel at 1 uM; format: protein-complex assay; conditions: human
[18] = target: Sodium-dependent noradrenaline transporter (Homo sapiens, UniProt P23975); assay: Inhibition of [3H]nisoxetine uptake in human NET expressed in MDCK cells; format: cell-based
Sequence of Sodium-dependent noradrenaline transporter (P23975 whole entry): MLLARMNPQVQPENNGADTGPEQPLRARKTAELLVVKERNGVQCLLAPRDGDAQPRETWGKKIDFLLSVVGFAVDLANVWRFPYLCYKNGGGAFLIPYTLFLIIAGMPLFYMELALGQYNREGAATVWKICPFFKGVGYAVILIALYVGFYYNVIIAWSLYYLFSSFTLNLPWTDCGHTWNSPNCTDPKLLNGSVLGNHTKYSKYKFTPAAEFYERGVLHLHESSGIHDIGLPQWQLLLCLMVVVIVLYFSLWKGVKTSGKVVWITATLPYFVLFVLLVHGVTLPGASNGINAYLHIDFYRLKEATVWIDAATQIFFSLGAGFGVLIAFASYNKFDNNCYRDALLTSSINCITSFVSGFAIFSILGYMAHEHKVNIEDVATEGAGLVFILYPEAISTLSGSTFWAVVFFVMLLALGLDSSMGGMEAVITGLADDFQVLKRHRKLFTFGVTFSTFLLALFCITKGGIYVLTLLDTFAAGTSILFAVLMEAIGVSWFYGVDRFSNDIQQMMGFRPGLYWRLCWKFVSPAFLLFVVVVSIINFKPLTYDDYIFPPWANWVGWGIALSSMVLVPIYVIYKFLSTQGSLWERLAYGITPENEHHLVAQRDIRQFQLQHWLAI

T1 sequence (Q9Y5N1 whole entry): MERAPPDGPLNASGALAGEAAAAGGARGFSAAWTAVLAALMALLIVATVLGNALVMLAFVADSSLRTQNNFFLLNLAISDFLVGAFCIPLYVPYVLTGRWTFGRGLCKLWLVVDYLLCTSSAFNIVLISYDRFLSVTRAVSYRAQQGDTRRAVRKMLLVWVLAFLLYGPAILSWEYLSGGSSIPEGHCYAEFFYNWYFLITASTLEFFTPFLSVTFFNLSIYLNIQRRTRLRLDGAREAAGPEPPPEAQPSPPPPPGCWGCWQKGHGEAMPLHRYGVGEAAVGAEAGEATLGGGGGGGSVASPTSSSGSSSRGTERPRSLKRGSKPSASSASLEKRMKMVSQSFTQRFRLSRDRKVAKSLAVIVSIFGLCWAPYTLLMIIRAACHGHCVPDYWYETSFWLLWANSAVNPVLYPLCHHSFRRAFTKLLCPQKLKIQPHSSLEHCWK

## COc1ccc(C2CN(C)Cc3cc(OCCCN4CCOCC4)ccc32)cc1 (stereo unspecified)
Histamine H3 receptor [1]
  Kb: 2.29 nM

## CCOc1ccc(C2CN(C)Cc3cc(OCCCN4CCC(F)CC4)ccc32)cc1 (stereo unspecified)
[2]
  Vd: 15.5 L/kg
[3]
  clearance: 29.9 mL/min/kg
[4]
  Ki: 2.7 nM
[5]
  Ki: 4.7 nM
[6]
  half-life: 10.3 h
[7]
  bioavailability: 11%
Histamine H3 receptor [8]
  Ki: 7.3 nM

## COc1ccc(C2CN(C)Cc3cc(OCCCN4CCC(F)CC4)ccc32)cc1Cl (stereo unspecified)
Histamine H3 receptor [1]
  Kb: 6.17 nM
[4]
  Ki: 5.3 nM
[5]
  Ki: 5.7 nM
Histamine H3 receptor [8]
  Ki: 9.7 nM

## CN1Cc2cc(OCCCN3CCC(F)CC3)ccc2C(c2ccc(Cl)cc2)C1 (stereo unspecified)
[4]
  Ki: 16 nM
Histamine H3 receptor [8]
  Ki: 8.3 nM

## CN1Cc2cc(OCCCN3CCC(F)CC3)ccc2C(c2ccccc2Cl)C1 (stereo unspecified)
[4]
  Ki: 17 nM
[5]
  Ki: 18 nM
Histamine H3 receptor [8]
  Ki: 5.6 nM

## CN1Cc2cc(OCCCN3CCC(F)CC3)ccc2C(c2ccc(Cl)c(Cl)c2)C1 (stereo unspecified)
Histamine H3 receptor [1]
  Kb: 33.1 nM
[4]
  Ki: 8.3 nM
[5]
  Ki: 21 nM
Histamine H3 receptor [8]
  Ki: 31 nM

## CN1Cc2cc(OCCCN3CCC(F)CC3)ccc2C(c2cc(Cl)ccc2Cl)C1 (stereo unspecified)
Histamine H3 receptor [1]
  Kb: 4.57 nM
[4]
  Ki: 120 nM
[5]
  Ki: 107 nM
Histamine H3 receptor [8]
  Ki: 9.3 nM

## CN1Cc2cc(OCCCN3CCC(F)CC3)ccc2C(c2ccc(C(F)(F)F)cc2)C1 (stereo unspecified)
[4]
  Ki: 14 nM
[5]
  Ki: 8.6 nM
Histamine H3 receptor [8]
  Ki: 18 nM

## CN1Cc2cc(OCCCN3CCC(F)CC3)ccc2C(c2cccc(C(F)(F)F)c2)C1 (stereo unspecified)
[4]
  Ki: 30 nM
[5]
  Ki: 15 nM
Histamine H3 receptor [8]
  Ki: 11 nM

## CN1Cc2cc(OCCCN3CCC(F)CC3)ccc2C(c2ccc(C#N)cc2)C1 (stereo unspecified)
Histamine H3 receptor [1]
  Kb: 1.41 nM
[4]
  Ki: 7.8 nM
[5]
  Ki: 16 nM
Histamine H3 receptor [8]
  Ki: 3.5 nM

## Cc1ccc(C2CN(C)Cc3cc(OCCCN4CCC(F)CC4)ccc32)cc1 (stereo unspecified)
[4]
  Ki: 4.4 nM
[5]
  Ki: 13 nM
Histamine H3 receptor [8]
  Ki: 8.3 nM

## CN1Cc2cc(OCCCN3CCC(F)CC3)ccc2C(c2ccc(SC(F)(F)F)cc2)C1 (stereo unspecified)
[4]
  Ki: 36 nM
[5]
  Ki: 34 nM
Histamine H3 receptor [8]
  Ki: 46 nM

## CN1Cc2cc(OCCCN3CCC(F)CC3)ccc2C(c2ccc(OC(F)F)cc2)C1 (stereo unspecified)
Histamine H3 receptor [1]
  Kb: 4.37 nM
[5]
  Ki: 4.3 nM
Histamine H3 receptor [8]
  Ki: 10 nM

## COc1ccc([C@H]2CN(C)Cc3cc(OCCCN4CCOC[C@@H]4C)ccc32)cc1
Histamine H3 receptor [1]
  Kb: 2.95 nM
Histamine H3 receptor [8]
  Ki: 6.9 nM

## CN1Cc2cc(OCCCN3CCC(F)CC3)ccc2C(c2ccc(S(C)(=O)=O)cc2)C1 (stereo unspecified)
[4]
  Ki: 22 nM
[5]
  Ki: 135 nM

## CN1Cc2cc(OCCCN3CCC(F)CC3)ccc2C(c2ccccc2)C1 (stereo unspecified)
Histamine H3 receptor [1]
  Kb: 0.724 nM
[5]
  Ki: 46 nM
Histamine H3 receptor [8]
  Ki: 3.3 nM

## COc1cccc(C2CN(C)Cc3cc(OCCCN4CCC(F)CC4)ccc32)c1 (stereo unspecified)
Histamine H3 receptor [1]
  Kb: 0.851 nM
[4]
  Ki: 4.3 nM
[5]
  Ki: 4.3 nM
Histamine H3 receptor [8]
  Ki: 2 nM

## CN1Cc2cc(OCCCN3CCC(F)CC3)ccc2C(c2cccc(Cl)c2)C1 (stereo unspecified)
Histamine H3 receptor [1]
  Kb: 1.38 nM
[5]
  Ki: 24 nM

## COc1ccc(C2CN(C)Cc3cc(OCCCN4CCC(F)CC4)ccc32)cc1 (racemic)
Rattus norvegicus [9]
  Vdss: 19.9 L/kg
[10]
  Cmax: 1500 nM
[4]
  Ki: 1.7 nM
[5]
  Ki: 2.7 nM
Rattus norvegicus [11]
  t1/2: 16 h
Rattus norvegicus [12]
  F: 6%

## CSc1ccc(C2CN(C)Cc3cc(OCCCN4CCC(F)CC4)ccc32)cc1 (racemic)
Brain
  concentration: 130 nM
Rattus norvegicus [13]
  ED50: 0.05 mg/kg
Rattus norvegicus [14]
  ED50: 0.1 mg/kg
[15]
  Activity: Not Active
[16]
  Ki: 46 nM
[2]
  Vd: 9.6 L/kg
[10]
  Cmax: 2400 nM
[3]
  clearance: 18.5 mL/min/kg
[17]
  Activity: Not Active
[4]
  Ki: 2 nM
[6]
  half-life: 9.9 h
[7]
  bioavailability: 21%
[18]
  Ki: 118 nM

## COc1ccc(C2CN(C)Cc3cc(OCCCN4CCC(F)CC4)ccc32)cc1 (single isomer, unassigned; (-))
[4]
  Ki: 4.5 nM
[5]
  Ki: 9.3 nM

## COc1ccc(C2CN(C)Cc3cc(OCCCN4CCC(F)CC4)ccc32)cc1 (stereo in doubt; 12b)
Rattus norvegicus [9]
  Vdss: 5.1 L/kg
[3]
  clearance: 32.3 mL/min/kg
[6]
  half-life: 13.3 h
Rattus norvegicus [12]
  F: 13%

## CSc1ccc(C2CN(C)Cc3cc(OCCCN4CCC(F)CC4)ccc32)cc1 (stereo in doubt; 12o)
[4]
  Ki: 2.3 nM
[5]
  Ki: 8.8 nM

## CSc1ccc(C2CN(C)Cc3cc(OCCCN4CCC(F)CC4)ccc32)cc1 (stereo in doubt; (-)/-12p)
[4]
  Ki: 5 nM
[5]
  Ki: 4.2 nM
